Test [1] concerns Ptch+/−p53−/− medulloblastoma tumors. Put plainly: Ptch+/−p53−/− medulloblastoma allograft efficacy study in nude mice. In kind it is in vivo, mouse.
For a further test, the target named is Mouse Smo G457S (Mus musculus, UniProt P56726, G457S). In kind it is cell-based. In outline:
(§1)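 C3H10T1/2 cells transiently co-transfected with HA-tagged mouse Smo (wild-type or point mutant, in pcDNA3.1), a Gli-luciferase reporter and TK-driven renilla luciferase. Serial dilutions of test compound (0.001 to 10 μM final) added 24 h post-transfection. Firefly and renilla luciferase read by dual-luciferase assay after a further 24 h. Percent inhibition calculated relative to DMSO control.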

For another test, the target named is Mouse Smo Wild-type (Mus musculus, UniProt P56726). In kind it is cell-based. In a few lines: as §1
Chain of Mouse Smo Wild-type (P56726 33-793): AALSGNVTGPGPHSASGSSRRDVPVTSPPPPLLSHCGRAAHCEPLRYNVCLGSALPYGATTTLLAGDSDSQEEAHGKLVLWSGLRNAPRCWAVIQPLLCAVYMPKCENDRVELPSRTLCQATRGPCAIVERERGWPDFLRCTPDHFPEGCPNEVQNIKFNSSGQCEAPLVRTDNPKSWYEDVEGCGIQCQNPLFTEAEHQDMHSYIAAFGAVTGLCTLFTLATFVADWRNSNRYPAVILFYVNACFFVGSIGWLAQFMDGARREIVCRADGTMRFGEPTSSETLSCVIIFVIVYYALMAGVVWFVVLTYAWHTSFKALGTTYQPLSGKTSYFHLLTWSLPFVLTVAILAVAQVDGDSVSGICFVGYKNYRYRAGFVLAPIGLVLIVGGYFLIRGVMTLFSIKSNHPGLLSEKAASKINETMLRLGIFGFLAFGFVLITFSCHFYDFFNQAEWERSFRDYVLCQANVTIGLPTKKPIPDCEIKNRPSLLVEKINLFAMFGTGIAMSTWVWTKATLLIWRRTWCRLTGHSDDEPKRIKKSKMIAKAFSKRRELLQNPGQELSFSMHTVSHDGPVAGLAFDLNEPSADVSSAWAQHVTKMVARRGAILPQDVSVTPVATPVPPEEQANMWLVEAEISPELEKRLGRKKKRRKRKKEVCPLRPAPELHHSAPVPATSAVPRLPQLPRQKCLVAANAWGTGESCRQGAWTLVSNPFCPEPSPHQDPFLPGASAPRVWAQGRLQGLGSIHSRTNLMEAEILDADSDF
The next test addresses Mouse Smo L225R (Mus musculus, UniProt P56726, L225R). In kind it is cell-based. In a few lines:
as §1

Test [2] concerns Gli1, Ptch1, Ptch2 and CyclinD1 mRNA. Description: Hh target gene mRNA in Ptch+/−Hic1+/− medulloblastoma allografts in nude mice. In kind it is in vivo, mouse. As to conditions: Ptch+/−Hic1+/− allograft, oral, initial treatment.
For a further test, the system named is Gli1 mRNA. Description: Gli1 mRNA in Ptch+/−p53−/− medulloblastoma allografts in nude mice. As to conditions: oral, 20 mg/kg/day qd. In kind it is in vivo, mouse.
The target in the next test is human Smo (Homo sapiens, UniProt Q99835). Put plainly: Smo Agonist 1.5 displacement assay, human Smo. The format is binding.
Chain of human Smo (Q99835 28-787): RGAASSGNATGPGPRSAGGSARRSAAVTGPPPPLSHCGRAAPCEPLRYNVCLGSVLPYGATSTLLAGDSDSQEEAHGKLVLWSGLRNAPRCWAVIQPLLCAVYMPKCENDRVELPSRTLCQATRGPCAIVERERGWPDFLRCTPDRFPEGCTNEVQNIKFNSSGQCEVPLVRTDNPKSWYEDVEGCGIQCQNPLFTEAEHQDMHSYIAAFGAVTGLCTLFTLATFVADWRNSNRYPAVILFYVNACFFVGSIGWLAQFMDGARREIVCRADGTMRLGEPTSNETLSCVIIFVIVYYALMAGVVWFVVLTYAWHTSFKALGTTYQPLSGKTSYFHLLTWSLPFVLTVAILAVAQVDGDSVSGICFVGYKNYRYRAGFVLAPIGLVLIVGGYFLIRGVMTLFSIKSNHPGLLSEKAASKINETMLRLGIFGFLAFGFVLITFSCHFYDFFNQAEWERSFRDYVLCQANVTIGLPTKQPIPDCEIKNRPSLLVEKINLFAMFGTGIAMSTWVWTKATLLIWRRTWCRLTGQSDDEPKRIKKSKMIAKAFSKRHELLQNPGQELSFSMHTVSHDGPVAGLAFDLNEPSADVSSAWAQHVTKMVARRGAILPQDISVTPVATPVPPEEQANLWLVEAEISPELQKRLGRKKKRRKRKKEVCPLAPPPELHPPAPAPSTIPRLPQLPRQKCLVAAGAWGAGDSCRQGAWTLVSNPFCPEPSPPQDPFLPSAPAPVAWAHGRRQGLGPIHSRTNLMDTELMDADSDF
Test [3] has as its system Ptch+/−Hic+/− medulloblastoma tumors. Put plainly: Ptch+/−Hic+/− medulloblastoma allograft efficacy study in nude mice. In kind it is in vivo, mouse.
The target in another test is Mouse Smo S391N (Mus musculus, UniProt P56726, S391N). The format is cell-based. In outline: as §1
Chain of Mouse Smo S391N (P56726 33-793 S391N): as the sequence (P56726 33-793) above, with S359N counted along it
For another test, the target named is mouse Smo (Mus musculus, UniProt P56726). Description: Smo Agonist 1.5 displacement assay, mouse Smo. In kind it is binding.
Chain of mouse Smo (P56726 33-793): as the sequence (P56726 33-793) above
A further test addresses Mouse Smo D388N (Mus musculus, UniProt P56726, D388N). In kind it is cell-based. In a few lines: as §1
A further test concerns the target Mouse Smo N223D (Mus musculus, UniProt P56726, N223D). In kind it is cell-based. In outline: as §1
The test system of a further test is resistant tumor cells. Put plainly: Ex-vivo medulloblastoma proliferation assay. The format is cell-based, mouse. Conditions: cells freshly isolated from resistant tumors.

Chain of Mouse Smo N223D (P56726 33-793 N223D): as the sequence (P56726 33-793) above, with N191D counted along it
Chain of Mouse Smo G457S (P56726 33-793 G457S): as the sequence (P56726 33-793) above, with G425S counted along it
Chain of Mouse Smo D388N (P56726 33-793 D388N): as the sequence (P56726 33-793) above, with D356N counted along it
Chain of Mouse Smo L225R (P56726 33-793 L225R): as the sequence (P56726 33-793) above, with L193R counted along it

With `Nc1cc(C(F)(F)F)c(-c2cc(N3CCOCC3)nc(N3CCOCC3)n2)cn1` [NVP-BKM120, reference compound], the “tumor growth inhibition in established NVP-LDE225 resistant tumors” value in [1] (treatment of established NVP-LDE225 resistant tumors, data not shown) is “modest but not statistically significant tumor growth inhibition”.
Consider `Cc1c(C(=O)Nc2ccc(N3C[C@@H](C)O[C@@H](C)C3)nc2)cccc1-c1ccc(OC(F)(F)F)cc1` [NVP-LDE225], for which the tumor growth entry in test [1] (10 mg/kg/day, Ptch+/−p53−/− allograft) is reported as “partial growth inhibition”. Besides, the IC50 (usually the concentration that inhibits the measured activity by half) is 0.4 µM against Mouse Smo G457S; 0.006 µM on Mouse Smo Wild-type; above 10 µM on Mouse Smo L225R; 0.011 µM at human Smo; above 10 µM against Mouse Smo S391N; 0.012 µM on mouse Smo. Besides, the IC50 against Mouse Smo D388N and against Mouse Smo N223D was above 10 µM in each case. Besides, the “Gli1, Ptch1, Ptch2 and CyclinD1 mRNA expression in tumors” value in test [2] is “Pronounced inhibition”. Further, in the test with Gli1 mRNA, the “expression of Hh pathway target gene Gli1 in tumors” value is reported as “completely suppressed”. The “tumor response during initial treatment” value in test [3] (Ptch+/−Hic1+/− allograft, oral) is given as “tumor regression”. Further, in test [3] (Ptch+/−Hic+/− allograft, after 61 days of treatment, n=8, NVP-LDE225 80 mg/kg/day qd, NVP-BEZ235 40 mg/kg/day qd), the “number of complete regressions” value amounted to 1.
Turning to HhAntag, in the test with resistant tumor cells, the “growth of resistant tumor cells upon exposure” value is on record as “largely unaffected”.

Source of the values: PMC3422576 (Science translational medicine, 2010).
